ChEMBL document CHEMBL1828575, “Design, synthesis and antiproliferative activities of biarylolefins based on polyhydroxylated and carbohydrate scaffolds” (Eur J Med Chem, 2011)

Experiments:
Assay type in all cases: functional
[1] = Cytotoxicity against human NCI60 cells assessed as cellular growth at 10 uM after 48 hrs by SRB assay relative to untreated control
In short: (§1)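 NCI-60 panel lines grown in RPMI 1640 with 5% FBS and 2 mM L-glutamine. Plated at 5000–40,000 cells/well and preincubated 24 h at 37 °C, 5% CO₂, with time-zero plates fixed in TCA. Compounds, dissolved in DMSO and diluted in medium, were applied for 48 h. Cells were TCA-fixed (10% final for adherent, 16% for suspension) and stained with 0.4% SRB in 1% acetic acid. Dye was solubilised in 10 mM Tris base and read at 515 nm; growth was expressed as a percentage of untreated control.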

[2] = tested on: RPMI-8226; test: Cytotoxicity against human RPMI8226 cells assessed as cellular growth at 10 uM after 48 hrs by SRB assay; in short: as §1
[3] = tested on: SF-268; test: Antitumor activity against human SF268 cells after 48 hrs by SRB assay; conditions: SF-268, 48 h
In short: (§2)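 NCI60 panel in RPMI 1640 with 5% FBS and 2 mM L-glutamine. Cells were plated at 5000–40,000/well by doubling time, held 24 h, then time-zero plates were TCA-fixed. Five concentrations (10-fold or half-log dilutions of DMSO stocks) were applied for 48 h at 37 °C, 5% CO2. Cells were fixed with cold TCA (10% final adherent, 16% suspension) and stained with 0.4% SRB. Bound dye was dissolved in 10 mM Tris and read at 515 nm. GI50, TGI and LC50 were calculated per line.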

[4] = tested on: UACC-62; test: Antitumor activity against human UACC62 cells after 48 hrs by SRB assay; conditions: UACC-62, 48 h
In short: (§3)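 NCI60 panel cells grown in RPMI 1640 with 5% FBS and 2 mM L-glutamine, plated at 5000–40,000 cells/well and preincubated 24 h at 37 °C, 5% CO₂. Compound was added from DMSO at five concentrations, 10-fold or 1/2 log dilutions, then incubated 48 h.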

[5] = tested on: TK-10; test: Antitumor activity against human TK10 cells after 48 hrs by SRB assay; conditions: TK-10, 48 h; in short: as §3
[6] = tested on: HCT-116; test: Antitumor activity against human HCT116 cells after 48 hrs by SRB assay; conditions: HCT-116, 48 h; in short: as §2
[7] = tested on: HCC 2998; test: Antitumor activity against human HCC2998 cells after 48 hrs by SRB assay; conditions: HCC 2998, 48 h; in short: as §2
[8] = tested on: MDA-MB-435; test: Antitumor activity against human MDA-MB-435 cells after 48 hrs by SRB assay; conditions: MDA-MB-435, 48 h; in short: as §2
[9] = tested on: OVCAR-5; test: Cytotoxicity against human OVCAR5 cells assessed as cellular growth at 10 uM after 48 hrs by SRB assay; in short: as §1
[10] = tested on: HT-29; test: Antiproliferative activity against human HT-29 cells after 48 hrs by SRB assay; conditions: HT-29, 48 h; in short: as §2
[11] = tested on: Malme-3M; test: Antitumor activity against human MALME-3M cells after 48 hrs by SRB assay; in short: as §2
[12] = tested on: SK-OV-3; test: Cytotoxicity against human SKOV3 cells assessed as cellular growth at 10 uM after 48 hrs by SRB assay; in short: as §1
[13] = tested on: RXF 393; test: Antitumor activity against human RXF393 cells after 48 hrs by SRB assay; conditions: RXF 393, 48 h; in short: as §2
[14] = tested on: M14; test: Cytotoxicity against human M14 cells assessed as cellular growth at 10 uM after 48 hrs by SRB assay
In short: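 NCI60 single-dose screen of cells in RPMI 1640 with 5% FBS and 2 mM L-glutamine, preincubated 24 h at 37 °C, 5% CO₂. Cells were then exposed 48 h to compound added from DMSO stock. TCA-fixed, stained with 0.4% SRB in 1% acetic acid, dye solubilised in 10 mM Tris base and read at 515 nm. Growth is given as percent of untreated control.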

[15] = tested on: IGROV-1; test: Antitumor activity against human IGROV1 cells after 48 hrs by SRB assay; conditions: IGROV-1, 48 h; in short: as §2
[16] = tested on: OVCAR-3; test: Cytotoxicity against human OVCAR3 cells assessed as cellular growth at 10 uM after 48 hrs by SRB assay; in short: as §1
[17] = tested on: HL-60(TB); test: Antitumor activity against human HL-60(TB) cells after 48 hrs by SRB assay; conditions: HL-60, 48 h
In short: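 NCI60 screen: cells grown in RPMI 1640 with 5% FBS and 2 mM L-glutamine, plated at 5000–40,000 cells/well by doubling time, preincubated 24 h at 37 °C with 5% CO2. Compounds were diluted from DMSO stocks and given for 48 h, at five concentrations for dose response. A time-zero plate was TCA-fixed. Cells were TCA-fixed, stained with 0.4% SRB and read at 515 nm, with growth expressed relative to untreated controls.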

[18] = tested on: SK-MEL-5; test: Antitumor activity against human SK-MEL-5 cells after 48 hrs by SRB assay; conditions: SK-MEL-5, 48 h; in short: as §3
[19] = tested on: MOLT-4; test: Cytotoxicity against human MOLT4 cells assessed as cellular growth at 10 uM after 48 hrs by SRB assay; in short: as §1
[20] = tested on: NCI-H322M; test: Antitumor activity against human NCI-H322M cells after 48 hrs by SRB assay; in short: as §2
[21] = read-out: pLC50 (the source's name) (converted)
[22] = read-out: LC50 (the source's name)

COc1ccc(/C(=C2/O[C@@H]([C@H]3COC(C)(C)O3)[C@H]3OC(C)(C)O[C@@H]23)c2cc(OC)c(OC)c(OC)c2)cc1O
Activity [1]: 57%
Activity [2]: 63.56%
LC50 (concentration killing 50% of cells relative to time zero) [3]: > 100 µM
GI50 ([3]; read-out: GI50): 6.95 µM
TGI ([3]; read-out: TGI): 31.4 µM
GI50 ([3]; read-out: pGI50 (converted)): 6.92 µM
CC50 [3, 21]: > 100 µM
TGI ([3]; read-out: pTGI (converted)): 31.6 µM
GI50 ([4]; read-out: GI50): 5.79 µM
CC50 [4, 22]: > 100 µM
TGI ([4]; read-out: TGI): > 100 µM
GI50 ([4]; read-out: pGI50 (converted)): 57.5 µM
CC50 [4, 21]: > 100 µM
TGI ([4]; read-out: pTGI (converted)): > 100 µM
GI50 ([5]; read-out: GI50): 2.94 µM
CC50 [5, 22]: > 100 µM
TGI ([5]; read-out: TGI): 81.4 µM
GI50 ([5]; read-out: pGI50 (converted)): 23.4 µM
CC50 [5, 21]: > 100 µM
TGI ([5]; read-out: pTGI (converted)): 61.7 µM
GI50 [6]: 4.14 µM
LC50 (concentration giving 50% net cell kill) [6]: > 100 µM
TGI [6]: > 100 µM
GI50 ([7]; read-out: GI50): 1.32 µM
CC50 [7, 22]: > 100 µM
TGI ([7]; read-out: TGI): > 100 µM
GI50 ([7]; read-out: pGI50 (converted)): 20.9 µM
CC50 [7, 21]: > 100 µM
TGI ([7]; read-out: pTGI (converted)): > 100 µM
GI50 [8]: 1.48 µM
TGI [8]: 3.7 µM
CC50 [8, 22]: > 100 µM
Activity [9]: 95.38%
LC50 (50% net cell kill) [10]: > 100 µM
GI50 ([10]; read-out: GI50): 3.99 µM
TGI ([10]; read-out: TGI): > 100 µM
GI50 ([10]; read-out: pGI50 (converted)): 3.98 µM
CC50 [10, 21]: > 100 µM
TGI ([10]; read-out: pTGI (converted)): > 100 µM
GI50 [11]: 5.46 µM
LC50 (concentration killing 50% of cells present at time zero) [11]: > 100 µM
TGI [11]: > 100 µM
Activity [12]: 36.02%
GI50 [13]: 2.12 µM
TGI [13]: 5.89 µM
CC50 [13, 22]: 29.8 µM
Activity [14]: 7.95%
GI50 ([15]; read-out: GI50): 3.32 µM
CC50 [15, 22]: > 100 µM
TGI ([15]; read-out: TGI): > 100 µM
GI50 ([15]; read-out: pGI50 (converted)): 33.1 µM
CC50 [15, 21]: > 100 µM
TGI ([15]; read-out: pTGI): > 100 µM
Activity [16]: 48%
GI50 ([17]; read-out: GI50): 3.39 µM
CC50 [17, 22]: > 100 µM
TGI ([17]; read-out: TGI): 23.3 µM
GI50 ([17]; read-out: pGI50 (converted)): 3.39 µM
CC50 [17, 21]: > 100 µM
TGI ([17]; read-out: pTGI (converted)): 23.4 µM
GI50 [18]: 2.69 µM
LC50 [18]: 49.3 µM
TGI [18]: 11.2 µM
Activity [19]: 59.94%
GI50 ([20]; read-out: GI50): 6.58 µM
CC50 [20, 22]: > 100 µM
TGI ([20]; read-out: TGI): > 100 µM
GI50 ([20]; read-out: pGI50 (converted)): 6.61 µM
CC50 [20, 21]: > 100 µM
TGI ([20]; read-out: pTGI): > 100 µM
